ChEMBL document CHEMBL2203022, “Design, synthesis and antimicrobial evaluation of novel 1-benzyl 2-butyl-4-chloroimidazole embodied 4-azafluorenones via molecular hybridization approach” (2012)

Tests used:
Format in all cases: functional
Candida albicans = assay: Antifungal activity against Candida albicans MTCC 7253 at 10 ug per disk after 2 to 3 days by disc diffusion method; details: read-out: DIZ
Method in brief: (§1)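 Fungal inoculum: a loopful of each strain suspended in saline, spread evenly on yeast extract potato dextrose agar with a sterile glass spreader. Sterile 5 mm discs loaded with test compound in DMSO placed on the agar. Plates incubated 2–3 days at room temperature. Nystatin as reference standard. Zones of inhibition measured and compared with control and standard.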

Aspergillus flavus = assay: Antifungal activity against Aspergillus flavus MTCC 8188 at 10 ug per disk after 2 to 3 days by disc diffusion method; details: for zone of inhibition at 10 µg/disc: read-out: DIZ; method in brief: as §1
Klebsiella pneumoniae = assay: Antibacterial activity against Klebsiella pneumoniae MTCC 618 at 10 ug per disk after 24 hrs by disc diffusion method; details: for zone of inhibition at 10 µg/disc: MTCC 618, 24 h, read-out: DIZ
Method in brief: (§2)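 Standard 0.5 McFarland inoculum spread evenly over nutrient agar plates with a sterile L-shaped glass spreader. Plates incubated 24 h at 37 °C. Gentamicin as reference standard. Read-out: zone of inhibition in mm, measured in triplicate and compared with control and standard.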

Pseudomonas aeruginosa = assay: Antibacterial activity against Pseudomonas aeruginosa MTCC 2453 at 10 ug per disk after 24 hrs by disc diffusion method; details: MTCC 2453, 24 h, read-out: DIZ; method in brief: as §2
Escherichia coli = assay: Antibacterial activity against Escherichia coli MTCC 1573 at 10 ug per disk after 24 hrs by disc diffusion method; details: MTCC 1573, 24 h, read-out: DIZ; method in brief: as §2
Staphylococcus aureus = assay: Antibacterial activity against Staphylococcus aureus MTCC 1430 at 10 ug per disk after 24 hrs by disc diffusion method; details: MTCC 1430, 24 h, read-out: DIZ; method in brief: as §2
Bacillus subtilis = assay: Antibacterial activity against Bacillus subtilis MTCC 121 at 10 ug per disk after 24 hrs by disc diffusion method; details: for zone of inhibition at 10 µg/disc: MTCC 121, 24 h, read-out: DIZ; method in brief: as §2

Compound	zone of inhibition at 10 µg/disc (Candida albicans)	zone of inhibition at 10 µg/disc (Aspergillus flavus)	zone of inhibition at 10 µg/disc (Klebsiella pneumoniae)	zone of inhibition at 10 µg/disc (Pseudomonas aeruginosa)	zone of inhibition at 10 µg/disc (Escherichia coli)	zone of inhibition at 10 µg/disc (Staphylococcus aureus)	zone of inhibition at 10 µg/disc (Bacillus subtilis)	inhibition zone (IZ) (Klebsiella pneumoniae)	inhibition zone (IZ) (Bacillus subtilis)	inhibition zone (IZ) (Aspergillus flavus)
CCCCc1nc(Cl)c(-c2cc(-c3ccc4sc5ccccc5c4c3)nc3c2C(=O)c2ccccc2-3)n1Cc1ccccc1	14 mm	10 mm	11 mm	7 mm	8 mm	12 mm	9 mm	–	–	–
CCCCc1nc(Cl)c(-c2cc(-c3ccc([N+](=O)[O-])cc3)nc3c2C(=O)c2ccccc2-3)n1Cc1ccccc1	11 mm	6 mm	10 mm	10 mm	8 mm	10 mm	10 mm	–	–	–
GENTAMICIN	–	–	–	–	–	–	–	19 mm	14 mm	–
NYSTATIN	–	–	–	–	–	–	–	–	–	9 mm
CCCCc1nc(Cl)c(-c2cc(-c3ccc(Br)cc3)nc3c2C(=O)c2ccccc2-3)n1Cc1ccccc1	10 mm	7 mm	12 mm	6 mm	9 mm	12 mm	9 mm	–	–	–
CCCCc1nc(Cl)c(-c2cc(-c3cc(OC)c(OC)c(OC)c3)nc3c2C(=O)c2ccccc2-3)n1Cc1ccccc1	10 mm	6 mm	11 mm	7 mm	9 mm	12 mm	9 mm	–	–	–
CCCCc1nc(Cl)c(-c2cc(-c3ccccc3)nc3c2C(=O)c2ccccc2-3)n1Cc1ccccc1	10 mm	8 mm	11 mm	10 mm	9 mm	12 mm	8 mm	–	–	–
CCCCc1nc(Cl)c(-c2cc(-c3cccs3)nc3c2C(=O)c2ccccc2-3)n1Cc1ccccc1	10 mm	5 mm	10 mm	11 mm	9 mm	10 mm	10 mm	–	–	–
CCCCc1nc(Cl)c(-c2cc(-c3cccc(Br)n3)nc3c2C(=O)c2ccccc2-3)n1Cc1ccccc1	11 mm	9 mm	9 mm	12 mm	9 mm	12 mm	8 mm	–	–	–
CCCCc1nc(Cl)c(-c2cc(-c3ccc4ccccc4c3)nc3c2C(=O)c2ccccc2-3)n1Cc1ccccc1	10 mm	6 mm	12 mm	13 mm	8 mm	12 mm	9 mm	–	–	–
CCCCc1nc(Cl)c(-c2cc(-c3ccco3)nc3c2C(=O)c2ccccc2-3)n1Cc1ccccc1	13 mm	10 mm	15 mm	14 mm	8 mm	15 mm	8 mm	–	–	–
CCCCc1nc(Cl)c(-c2cc(-c3cn(S(=O)(=O)c4ccc(C)cc4)c4ccccc34)nc3c2C(=O)c2ccccc2-3)n1Cc1ccccc1	13 mm	11 mm	12 mm	7 mm	8 mm	10 mm	7 mm	–	–	–
CCCCc1nc(Cl)c(-c2cc(-c3ccc4oc5ccccc5c4c3)nc3c2C(=O)c2ccccc2-3)n1Cc1ccccc1	10 mm	7 mm	13 mm	13 mm	9 mm	11 mm	9 mm	–	–	–
CCCCc1nc(Cl)c(-c2cc(-c3cccc4ccccc34)nc3c2C(=O)c2ccccc2-3)n1Cc1ccccc1	12 mm	5 mm	12 mm	6 mm	9 mm	12 mm	10 mm	–	–	–
CCCCc1nc(Cl)c(-c2cc(-c3ccc(Br)s3)nc3c2C(=O)c2ccccc2-3)n1Cc1ccccc1	9 mm	7 mm	12 mm	13 mm	8 mm	12 mm	9 mm	–	–	–
CCCCc1nc(Cl)c(-c2cc(-c3ccc(OC)cc3)nc3c2C(=O)c2ccccc2-3)n1Cc1ccccc1	12 mm	6 mm	11 mm	9 mm	8 mm	10 mm	9 mm	–	–	–
CCCCc1nc(Cl)c(-c2cc(-c3ccc(C)cc3)nc3c2C(=O)c2ccccc2-3)n1Cc1ccccc1	10 mm	7 mm	11 mm	8 mm	9 mm	10 mm	8 mm	–	–	–
